Compounds with a hit are over-represented: about 2.3% of the library has one in this group of screens.
TRPC6 inh: inhibitors of mouse TRPC6 channel; HEK293-TRPC6, membrane potential dye, ACh-evoked depolarization; stronger effect = lower value; 1.1% of 310,000 active; Q61143; B-score at 10 µM;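 active = B-score under library mean minus 3 SD, initial fluorescence not abnormally high, positive integrated signal ratio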;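 also: B-score derived from integrated fluorescence ratio over the kinetic read; more negative B-score means stronger inhibition of depolarization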
Target sequence (Q61143 whole entry, looked up): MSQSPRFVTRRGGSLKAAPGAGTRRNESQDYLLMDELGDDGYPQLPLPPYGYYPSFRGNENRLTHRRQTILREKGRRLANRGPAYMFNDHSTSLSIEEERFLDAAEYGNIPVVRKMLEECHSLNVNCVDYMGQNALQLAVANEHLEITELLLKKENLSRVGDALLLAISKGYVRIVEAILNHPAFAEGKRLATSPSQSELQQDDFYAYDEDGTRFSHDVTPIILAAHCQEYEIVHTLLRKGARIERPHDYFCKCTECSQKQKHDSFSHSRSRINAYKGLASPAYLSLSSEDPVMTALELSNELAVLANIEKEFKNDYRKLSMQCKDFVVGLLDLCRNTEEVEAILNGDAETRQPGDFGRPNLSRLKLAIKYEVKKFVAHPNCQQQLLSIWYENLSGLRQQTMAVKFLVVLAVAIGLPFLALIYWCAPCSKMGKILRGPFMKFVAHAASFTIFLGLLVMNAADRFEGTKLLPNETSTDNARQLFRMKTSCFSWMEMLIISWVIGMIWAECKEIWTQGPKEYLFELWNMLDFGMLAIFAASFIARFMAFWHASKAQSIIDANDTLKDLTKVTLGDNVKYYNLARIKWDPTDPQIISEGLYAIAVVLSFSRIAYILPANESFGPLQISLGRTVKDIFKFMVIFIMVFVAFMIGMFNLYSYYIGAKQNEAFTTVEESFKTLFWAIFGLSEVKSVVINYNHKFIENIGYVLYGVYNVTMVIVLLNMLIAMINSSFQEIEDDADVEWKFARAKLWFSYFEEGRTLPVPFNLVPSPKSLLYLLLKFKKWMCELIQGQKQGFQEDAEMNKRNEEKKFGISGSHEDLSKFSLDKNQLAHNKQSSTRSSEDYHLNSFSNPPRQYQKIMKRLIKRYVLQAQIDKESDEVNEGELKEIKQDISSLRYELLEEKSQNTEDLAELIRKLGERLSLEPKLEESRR
TRPC6 act: activates the mouse TRPC6 cation channel. HEK293-TRPC6 membrane potential dye fluorescence; stronger effect = higher value. 0.13% of 310,000 active. AID 2550. Q61143. B-score at 10 µM;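 active = B-score of the integrated fluorescence ratio above library mean plus 3 SD, and starting fluorescence ratio within library mean plus 5 SD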;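 also: higher score means more depolarization so channel activation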
TRPC4 act: TRPC4 (mouse) channel activation; Q9QUQ5; B-score at 10 µM; 0.49% of 310,000 active; HEK293 TRPC4beta/mu-opioid, Fluo4 calcium fluorescence; stronger effect = higher value;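 active = B-score above 5 SD of library B-scores, and initial fluorescence ratio not above library mean plus 5 SD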;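 also: positive B-score marks a calcium rise read as TRPC4 activation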
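Assay system: HEK293 stable line with TRPC4beta plus mu-opioid receptor; schedule: 45 min room-temperature Fluo4 loading, 110 s read; technique: kinetic Fluo4 calcium fluorescence; evaluation: integrated baseline-normalised fluorescence ratio, converted to per-well B score; controls: buffer (low) and maximal DAMGO (high)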
TRPC4 inh: inhibitors of mouse TRPC4 channel; Q9QUQ5; HEK293 TRPC4beta/mu-opioid, DAMGO-evoked Fluo4 calcium flux; stronger effect = lower value; B-score at 10 µM; 0.39% of 300,000 active;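 active = B-score over 3 SD under the library average, no early fluorescence shift, positive overall ratio signal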
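Assay system: HEK293 cells with stable TRPC4beta plus mu-opioid receptor expression. Dosing: single dose. Measured by: Fluo4 Ca2+ flux fluorescence. Also added: DAMGO in two steps, submaximal then maximal. Read-out: B score from integrated Fluo4 fluorescence ratio.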
TRPC4 potent: allosterically enhances the mouse TRPC4 cation channel; B-score at 10 µM; Q9QUQ5; 0.42% of 310,000 active; HEK293 TRPC4beta/mu-opioid, DAMGO EC20, Fluo-4 Ca2+ flux; stronger effect = higher value;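 active = B-score of calcium response area above 5 SD of library B-scores, with initial fluorescence ratio within 5 SD of library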;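 also: B-score of integrated fluorescence ratio over time as area under calcium response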
HEK293 MPD ctr: parental HEK293 nonspecific activity of TRPC6 modulators. 51% of 2,400 active. membrane potential dye fluorescence. AID 488924. membrane potential signal change, % at 10 µM. shares compounds with TRPC6 inh;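 active = membrane potential signal moves up or down beyond 5 SD from buffer-only wells, on both duplicate plates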
HEK293 MPD ctr 2: second counter-screen for TRPC6 modulators: effect in parental HEK293 cells; inhibition, % at 10 µM; AID 488926; 14% of 2,400 active; shares compounds with TRPC6 inh; membrane potential dye fluorescence; after compound, maximal acetylcholine stimulation;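 active = membrane potential signal drops by more than 5 SD from the mean control signal, in both duplicate plates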;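 also: plate controls were acetylcholine ECmax control wells for no effect and buffer only wells for full effect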
TRPC4 ctr mod: mouse TRPC4 off-target activity of TRPC6 modulators. shares compounds with TRPC6 inh. HEK293 TRPC4/mu-opioid, membrane potential fluorescence. percent change from control (negative = decrease, positive = increase), % at 10 µM. 69% of 2,400 active. AID 488927;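 active = membrane potential signal moved up or down beyond 5 SD of buffer control wells, in both duplicate plates, actives on both sides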;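 also: plate controls were assay buffer wells for no effect and DAMGO maximal-effect wells for full effect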
TRPC4 ctr inh 2: second check of whether TRPC6 modulators also affect mouse TRPC4. shares compounds with TRPC6 inh. HEK293 TRPC4/mu-opioid, membrane potential dye fluorescence; stimulated with maximal-effect DAMGO. inhibition, % at 10 µM. 55% of 2,400 active. AID 488928;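 active = drop in membrane potential signal beyond 5 SD of the control wells in both duplicate plates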;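 also: TRPC4 counter screen for TRPC6 hits run under conditions tuned for TRPC6 not TRPC4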
TRPC6 block conf: confirmation of mouse TRPC6 inhibitors | shares compounds with TRPC6 inh | HEK293-TRPC6, membrane potential dye, ACh-evoked depolarization | inhibition, % at 10 µM | 43% of 3,300 active | AID 488960;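 active = fluorescence ratio falls more than 5 SD below the full-stimulation control mean, in both duplicate runs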;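 also: integrated fluorescence ratio of peak minus minimum over baseline after agonist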
TRPC6 act conf: confirmation of mouse TRPC6 activators | 11% of 2,800 active | shares compounds with TRPC6 inh | HEK293-TRPC6 membrane potential dye fluorescence, FDSS | activation, % at 10 µM;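 active = ratio signal rise beyond 5 SD above unstimulated control wells' mean, seen in both duplicate runs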;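 also: plate controls were buffer EC0 wells for no effect and acetylcholine ECmax response for full effect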
The depositor's hits bear a star; i = inactive; · = not tested or not shown.

SMILES	TRPC6 inh	TRPC6 act	TRPC4 act	TRPC4 inh	TRPC4 potent	HEK293 MPD ctr	HEK293 MPD ctr 2	TRPC4 ctr mod	TRPC4 ctr inh 2	TRPC6 block conf	TRPC6 act conf
CCOc1ccc(NC(=O)CN(C)C(=O)c2ccc(=O)[nH]c2)cc1OCC	i	i	i	i	i	·	·	·	·	·	·
CNC(=O)c1ccccc1Nc1ccc(SC(F)F)cc1	i	i	i	i	i	·	·	·	·	·	·
CN(C)CCOC(C1CCCCC1)C1CCCCC1	-5.5*	i	i	i	i	230%*	i	52%*	50%*	39%*	·
CCOc1ccc(Nc2cc(C)nc3c(C)cccc23)cc1	-5.5*	i	i	i	i	-86%*	i	-22%*	52%*	43%*	i
CC(C)OP(=O)(OC(C)C)C(O)c1cccc([N+](=O)[O-])c1 (stereo unspecified)	i	i	i	i	i	·	·	·	·	·	·
CCOc1ccc(N2C(=O)C3=C(C(c4ccc(Cl)cc4)=NCCN3)C2c2cccnc2)cc1 (stereo unspecified)	i	i	i	i	i	·	·	·	·	·	·
CCOC(=O)c1ccc(NC(=O)CC2C(=O)N(c3ccc(F)cc3)C(=O)N2CCC(C)C)cc1 (stereo unspecified)	-5.8*	i	i	i	i	i	i	i	i	42%*	·
Cc1ccc(-c2nn3c(C)nnc3s2)cc1NC(=O)c1cccnc1	-9.7*	i	i	i	i	-244%*	i	-43%*	40%*	i	i
O=C(Nc1c2c(nn1-c1ccc(F)cc1)CSC2)c1ccc(S(=O)(=O)N2CCOCC2)cc1	-5.6*	i	i	i	i	i	i	i	i	i	i
O=C(CN1C(=O)c2ccccc2C1=O)Nc1ccccc1C(F)(F)F	i	i	i	i	i	·	·	·	·	·	·
COC(=O)c1ccccc1N(C)S(=O)(=O)c1cc2c3c(c1)CCC(=O)N3CCC2	i	i	i	i	i	·	·	·	·	·	·
O=C(NCCc1cccc(Cl)c1)c1ccc(OC2CCN(Cc3ccccn3)CC2)cc1	i	i	150*	i	i	·	·	·	·	·	·
Cc1cc(C)nc(NC2=NC3CCCCC3N2)n1 (stereo unspecified)	-8.9*	i	i	i	i	192%*	128%*	-10%*	54%*	56%*	i
COc1ccc(C(=O)c2coc3ccc(O)c(CN(C)C)c23)cc1	-5.3*	i	i	i	i	i	i	9.0%*	56%*	i	i
CC1CN(C2CCN(C(=O)COc3ccc(Cl)cc3)CC2)CC(C)O1 (stereo unspecified)	i	i	i	i	i	·	·	·	·	·	·
Cc1ccc2[nH]c(=O)c(CN(CCCN(C)C)C(=S)NCCc3ccccc3)cc2c1	i	i	i	i	i	·	·	·	·	·	·
